Experimental data as given in ChEMBL document CHEMBL4043068, “(±)-Uncarilins A and B, Dimeric Isoechinulin-Type Alkaloids from Uncaria rhynchophylla” (J Nat Prod, 2017).
Calls of active or inactive are those of the source. The rule behind the calls is not given here.

Tests used:
Assay type in all cases: functional, cell-based
[1] = molecular target: Melatonin receptor type 1A (Homo sapiens) (UniProt P48039); test: Agonist activity at human MT1 receptor expressed in HEK293 cells incubated for 1 hr by Fluo-8 dye based calcium assay
Method in brief: (§1)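 HEK293 cells stably expressing the human receptor, kept in DMEM with 10% FBS, seeded at 4 × 10^4 cells/well on Matrigel-coated plates and incubated overnight (5% CO2, 37 °C). Fluo-8 wash-free calcium dye loaded for 1 h at 37 °C. Samples in Hank's balanced salt solution, tested at 0.25 mM. Calcium fluorescence read on a FlexStation3 plate reader.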

[2] = molecular target: T1, 5-hydroxytryptamine receptor 2C (Homo sapiens) (UniProt P28335); test: Agonist activity at human 5HT2C receptor expressed in HEK293 cells incubated for 1 hr by Fluo-8 dye based calcium assay; method in brief: as §1
T1 sequence (whole entry): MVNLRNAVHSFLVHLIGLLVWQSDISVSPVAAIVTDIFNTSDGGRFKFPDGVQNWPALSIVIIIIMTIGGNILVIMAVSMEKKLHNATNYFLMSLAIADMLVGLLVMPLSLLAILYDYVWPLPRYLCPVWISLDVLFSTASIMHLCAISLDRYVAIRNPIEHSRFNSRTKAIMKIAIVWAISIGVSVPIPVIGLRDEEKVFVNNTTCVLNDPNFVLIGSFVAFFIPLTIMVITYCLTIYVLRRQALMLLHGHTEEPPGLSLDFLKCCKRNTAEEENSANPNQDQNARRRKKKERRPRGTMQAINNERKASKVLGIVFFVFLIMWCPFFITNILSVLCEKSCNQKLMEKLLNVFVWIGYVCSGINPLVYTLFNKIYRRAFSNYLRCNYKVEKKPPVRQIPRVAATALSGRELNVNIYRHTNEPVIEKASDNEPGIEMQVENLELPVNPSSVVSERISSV

[3] = molecular target: T2, 5-hydroxytryptamine receptor 1A (Homo sapiens) (UniProt P08908); test: Agonist activity at human 5HT1A receptor expressed in HEK293 cells incubated for 1 hr by Fluo-8 dye based calcium assay; method in brief: as §1
T2 sequence (whole entry): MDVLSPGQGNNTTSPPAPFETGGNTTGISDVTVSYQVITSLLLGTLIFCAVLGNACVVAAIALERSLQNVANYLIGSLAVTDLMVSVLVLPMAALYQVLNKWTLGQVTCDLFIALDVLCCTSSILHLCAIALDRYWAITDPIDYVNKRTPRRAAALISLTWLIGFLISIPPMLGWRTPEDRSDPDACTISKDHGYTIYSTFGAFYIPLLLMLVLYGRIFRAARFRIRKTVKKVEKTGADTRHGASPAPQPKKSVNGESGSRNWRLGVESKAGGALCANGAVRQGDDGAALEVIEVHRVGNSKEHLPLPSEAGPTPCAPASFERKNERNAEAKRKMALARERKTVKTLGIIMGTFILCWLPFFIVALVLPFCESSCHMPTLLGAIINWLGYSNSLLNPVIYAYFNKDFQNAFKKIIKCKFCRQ

[4] = molecular target: T3, Melatonin receptor type 1B (Homo sapiens) (UniProt P49286); test: Agonist activity at human MT2 receptor expressed in HEK293 cells incubated for 1 hr by Fluo-8 dye based calcium assay; method in brief: as §1
T3 sequence (whole entry): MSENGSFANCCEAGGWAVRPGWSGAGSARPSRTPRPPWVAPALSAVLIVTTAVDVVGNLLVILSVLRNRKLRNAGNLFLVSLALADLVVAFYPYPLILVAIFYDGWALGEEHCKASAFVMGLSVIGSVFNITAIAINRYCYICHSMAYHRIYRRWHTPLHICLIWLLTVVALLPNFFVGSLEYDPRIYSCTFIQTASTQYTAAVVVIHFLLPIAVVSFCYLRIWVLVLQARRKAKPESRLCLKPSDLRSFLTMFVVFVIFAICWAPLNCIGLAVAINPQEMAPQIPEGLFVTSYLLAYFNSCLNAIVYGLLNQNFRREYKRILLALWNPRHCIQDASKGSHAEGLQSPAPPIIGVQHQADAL

Chain of Melatonin receptor type 1A (Homo sapiens) (P48039 whole entry): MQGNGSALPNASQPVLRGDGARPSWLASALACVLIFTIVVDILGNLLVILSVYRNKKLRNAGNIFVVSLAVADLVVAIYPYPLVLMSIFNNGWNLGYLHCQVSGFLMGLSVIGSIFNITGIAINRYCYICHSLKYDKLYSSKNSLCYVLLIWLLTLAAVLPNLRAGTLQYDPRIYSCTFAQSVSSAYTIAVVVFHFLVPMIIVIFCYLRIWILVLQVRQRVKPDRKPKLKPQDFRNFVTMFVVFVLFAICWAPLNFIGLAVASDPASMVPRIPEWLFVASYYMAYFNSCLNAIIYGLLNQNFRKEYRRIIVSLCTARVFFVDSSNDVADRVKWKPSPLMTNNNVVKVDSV

Row | Activity [1] | Activity [2] | Activity [3] | Activity [4] | SMILES
1 | Active | inactive | inactive | Active | C=CC(C)(C)c1[nH]c2ccccc2c1[C@@H]1[C@@H](c2c(C(C)(C)C=C)[nH]c3ccccc23)[C@@]2(NC(=O)[C@H](C)NC2=O)[C@]12NC(=O)[C@H](C)NC2=O
2 | Active | inactive | inactive | Active | C=CC(C)(C)c1[nH]c2ccccc2c1[C@@H]1[C@@H](c2c(C(C)(C)C=C)[nH]c3ccccc23)[C@@]2(NC(=O)[C@@H](C)NC2=O)[C@]12NC(=O)[C@@H](C)NC2=O
3 | 11.3% | inactive | inactive | 52.4% | C=CC(C)(C)c1[nH]c2ccccc2c1[C@H]1[C@H](c2c(C(C)(C)C=C)[nH]c3ccccc23)[C@]2(NC(=O)[C@@H](C)NC2=O)[C@@]12NC(=O)[C@@H](C)NC2=O
4 | Active | inactive | inactive | Active | C=CC(C)(C)c1[nH]c2ccccc2c1[C@H]1[C@H](c2c(C(C)(C)C=C)[nH]c3ccccc23)[C@]2(NC(=O)[C@H](C)NC2=O)[C@@]12NC(=O)[C@H](C)NC2=O
